GASC-1 inh: blocks human GASC-1 demethylase activity; GST-JMJD2C(1-420) H3K9me3 demethylation, DELFIA europium; inhibition, % at 2.35 µM; actives 0.069% (n = 330,000); AID 2099;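 active = more than half of a compound's replicate wells show inhibition beyond 50%, single wells judged on their own value; inconclusive = some, but no more than half, of replicates pass 50% inhibition; inactive = no replicate passes 50% inhibition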;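 also: signal counts dimethyl H3K9 product captured on neutravidin plate; 0% = median of DMSO wells and 100% = 0.3 times that DMSO median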
Target sequence (Q9H3R0 1-420 limits assumed): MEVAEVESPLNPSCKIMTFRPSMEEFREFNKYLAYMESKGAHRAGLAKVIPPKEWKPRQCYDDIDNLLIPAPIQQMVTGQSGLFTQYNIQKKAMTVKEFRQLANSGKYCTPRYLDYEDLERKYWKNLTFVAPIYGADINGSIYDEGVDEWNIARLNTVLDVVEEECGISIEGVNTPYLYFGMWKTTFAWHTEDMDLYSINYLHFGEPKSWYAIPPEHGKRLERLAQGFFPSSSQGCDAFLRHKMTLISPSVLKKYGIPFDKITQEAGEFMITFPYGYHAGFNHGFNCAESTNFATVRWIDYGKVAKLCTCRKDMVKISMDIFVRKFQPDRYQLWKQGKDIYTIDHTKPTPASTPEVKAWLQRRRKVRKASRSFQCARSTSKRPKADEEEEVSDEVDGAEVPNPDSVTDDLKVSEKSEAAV
LANA-H2B inh: blocks KSHV LANA binding to histone H2A/H2B. Q9QR71. cell-free LANA-H2A/H2B peptide, fluorescence polarization. inhibition, % (no concentration beside the values). actives 0.6% (n = 320,000). AID 2629; in the data active = inhibition mostly above about 10%, no sharp cut-off; inactive = mostly below about 6.7%
T cell modulator: T cell immune modulation candidate | 2C CD8+ T cell-vesicle binding, flow cytometry; hits give low values | response (vesicle binding), % at 7 µM | actives 0.068% (n = 330,000) | AID 2052;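 active = response, share of CD8 T cells binding vesicles, and their 90th percentile fluorescence all below set limits, cut at about 80% in these data, passing the limit was not always enough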;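 also: values below 100% mean blocked vesicle binding to the CD8+ T cells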
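Assay system – 2C mouse CD8+ T cells · Also added – QL9-loaded Drosophila micro-vesicles · Timing – Cell–vesicle co-incubation 1.5 h at 37 °C, staining 20 min on ice · Signal – flow cytometry of vesicle-bound cells · Measure – percent CD8+ FL2 mean versus row control · Controls – Peptide-free naked vesicles (low) and QL9 vesicles with 0.7% DMSO vehicle (high)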
DSG3 Ab inh: human desmoglein-3 autoantibody binding inhibition | P32926 | DSG3-coupled beads, scFv-anti-DSG3-GFP binding, flow cytometry; hits give low values | binding (percent of control), % at 10 µM | actives 0.48% (n = 310,000) | AID 588358;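 active = binding more than 3 SD below its plate's average and above zero; inconclusive = below that plate limit but binding exactly zero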;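 also: hits lower antibody fragment binding to DSG3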
Arrestin-AP2 inh: inhibitors of human beta-arrestin and AP2 interaction; FITC-arrestin peptide / GST-AP2 beads, flow cytometry; AP2 beta2 appendage carries R879A mutation; inhibition, % at 10 µM; actives 0.31% (n = 340,000);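 active = inhibition above a set limit, near 3 SD of compounds lacking own fluorescence, cut at about 54% in these data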;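 also: plate controls were DMSO wells for no effect and 5 µM unlabelled arrestin peptide for full effect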
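System: GST-AP2 R879A glutathione beads | Also added: FITC-arrestin peptide, 50 nM | Times: 12 min plus 1 h, RT | Signal: Bead flow cytometry, FITC channel | Buffer or medium: PBS with 0.05% Tween 20 and 0.1% BSA | Read-out basis: Percent drop in bead-associated FITC signal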
HDAC3 inhib: inhibitors of human histone deacetylase 3; O15379; recombinant HDAC3, fluorogenic peptide/trypsin coupled, fluorescence; inhibition, % at 8.3 µM; actives 0.15% (n = 320,000); in the data active = inhibition above about 26%, passing the limit was not always enough; inconclusive = no clear call, values can overlap the other calls
Arr-AP2 CP1: blocks beta-arrestin peptide binding to human AP2 | shares compounds with Arrestin-AP2 inh | GST-AP2 beads, FITC arrestin peptide binding, flow cytometry; GST-fused beta2-adaptin appendage, R879A mutant | inhibition, % at 10 µM | actives 2% (n = 1,300) | AID 504908;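 active = inhibition above a set limit, roughly 3 SD of non-fluorescent compound noise, cut at about 38% in these data; inactive = inhibition at or below that limit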;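 also: loss of bead fluorescence from 50 nM FITC arrestin peptide bound to appendage; 0% = negative control wells and 100% = excess unlabelled arrestin peptide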
GST GSH counter: counter-screen for beta-arrestin AP2 inhibitors: GST-GSH bead binding; shares compounds with Arrestin-AP2 inh; GST-fluorescein binding to GSH beads, fluorescence; inhibition, % at 10 µM; actives 2% (n = 1,300);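 active = inhibition above 50%, about 3 SD of the inhibition seen with non-fluorescent compounds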;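 also: fluorescein maleimide labelled GST captured on 4 micron glutathione beads; higher means more loss of bead fluorescence from quenching or blocked binding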
Starred values were filed as active, the others as inactive; ? = inconclusive; / = not tested or not shown. Hits are enriched below; roughly 1.6% of the tested compounds scored in any of these assays.

SMILES | GASC-1 inh | LANA-H2B inh | T cell modulator | DSG3 Ab inh | Arrestin-AP2 inh | HDAC3 inhib | Arr-AP2 CP1 | GST GSH counter
O=C(C1CCCCC1)N1C[C@@H](O)[C@H](n2cc(C3CC3)nn2)C[C@@H]1c1ccccc1 | / | / | / | 101.7 | / | / | / | /
O=C(O)c1ccc(NC(=O)c2ccc3c(c2)C(=O)N(CC2CCCO2)C3=O)cc1 (stereo not drawn) | -0.2 | 0.3 | 397.5 | / | 2.5 | 2.0 | / | /
Cc1cccc(C(=O)Nc2c3c(nn2C(C)(C)C)CS(=O)(=O)C3)c1 | -2.3 | -1.0 | 368.0 | / | 61.4* | 0.5 | -2.5 | -2.7
COc1ccccc1-n1c(SCC(=O)NC2CC2)nc2ccccc2c1=O | 8.2 | 3.8 | 342.9 | 102.3 | 59.9* | 8.0 | -6.1 | -5.4
Cc1cc(NC(=O)COC(=O)C2CSC3(C)CCC(=O)N23)ccc1Br (stereo not drawn) | -11.7 | 0.7 | 169.3 | 97.9 | -7.8 | -6.8 | -8.8 | 4.7
COc1ccc(Cc2nnc(NC(=O)C3CCN(C(=O)c4ccco4)CC3)s2)cc1 | 4.2 | 4.3 | 189.9 | 101.7 | 21.1 | -2.2 | / | /
CC(C)Nc1nnc(SC(C)C(=O)Nc2ccc(Cl)cn2)s1 (stereo not drawn) | -8.8 | 4.1 | 509.4 | 101.9 | 54.7* | -0.3 | -0.3 | 4.6
COc1cc(/C=N/NC(=O)c2sc3nc(C)cc(C)c3c2N)ccc1O | -5.1 | 1.5 | 233.8 | 98.9 | -5.6 | -3.1 | / | /
Cc1ccc(-c2nn(-c3ccccc3)cc2C(=O)N2CCN(c3ccccn3)CC2)cc1 | -6.4 | -2.2 | 142.1 | 96.5 | 56.6* | 8.9 | 12.5 | -5.4
Cc1sc2nc(CN3CCOCC3)nc(N3CCOCC3)c2c1C | 2.6 | 3.0 | 279.1 | 101.5 | 58.3* | 2.8 | 18.5 | -2.5
CC(Sc1ccc(Cl)cc1)C(=O)N(C)CC(=O)Nc1ccc(N2CCOCC2)cc1 (stereo not drawn) | 10.2 | 1.0 | 188.8 | 100.7 | 56.4* | -1.9 | 5.5 | -7.0
CCSCc1nnc(SCC(=O)Nc2cccc(SC)c2)n1C | -1.4 | 3.4 | 145.4 | 106.9 | 99.2* | -0.3 | 8.6 | -3.1
O=C(CC1SCCNC1=O)NCc1ccccc1 (stereo not drawn) | / | / | / | 98.0 | / | / | / | /
O=C(Nc1cccc(S(=O)(=O)N2CCCCC2)c1)c1cc(=O)[nH]c2ccccc12 | 4.6 | 0.3 | 266.5 | / | 1.3 | 0.3 | -6.7 | -4.5
Cc1cc(OCC(O)CN2C(C)CCCC2C)ccc1C(C)C (stereo not drawn) | -3.8 | 1.6 | 263.0 | 97.0 | 54.3* | -1.5 | 0.8 | -3.2
CSc1ccccc1OCc1cc(C(=O)NCCC2=CCCCC2)no1 | 3.8 | -2.6 | 264.5 | 25.0* | 1.1 | -4.0 | / | /
O=C(Nc1cccc(S(=O)(=O)N2CCOCC2)c1)c1cccc(S(=O)(=O)N2CCCC2)c1 | / | / | / | 96.3 | -6.9 | / | / | /
O=C(Nc1ccccc1F)n1ncc2cc(Cl)ccc21 | -1.2 | -2.6 | 239.6 | 87.4 | 62.5* | -10.6 | -2.2 | -4.4
COCCN(C(=O)CSc1nnc(-c2ccco2)n1C)c1c(N)n(CC(C)C)c(=O)[nH]c1=O | -26.1 | -9.6 | 547.8 | 91.8 | 4.3 | -1.4 | / | /
Nc1ncnc(N)c1NC(=O)c1cc(Cl)c(OCc2ccccc2)c(Cl)c1 | / | / | / | 97.4 | / | / | / | /
Cc1noc(C)c1CSc1ncnc2sc(C)c(C)c12 | -5.1 | 4.2 | 207.1 | 104.1 | 104.7* | 3.6 | -6.5 | 2.1
COc1ccc(S(=O)(=O)NCCC(=O)N2CCCC2)cc1N(C)S(C)(=O)=O | -4.6 | -0.3 | 205.5 | 97.5 | 55.9* | -2.7 | -1.7 | -9.9
CC[n+]1c(/C=C/Nc2ccccc2)oc2ccc(OC)cc21 | -3.7 | -11.4 | 276.8 | 155.3 | 57.9* | 7.0 | -15.4 | -2.3
Cc1cc(C(=O)COC(=O)c2cccc(NS(C)(=O)=O)c2)c(C)n1CC1CCCO1 (stereo not drawn) | -6.0 | 0.3 | 227.3 | / | -29.0 | -4.0 | / | /
O=C(CSc1nc(O)c(C(c2ccccc2)c2ccccc2)c(=O)[nH]1)N1CCOCC1 | 10.9 | 0.0 | 486.7 | 122.9 | 67.8* | 5.3 | -17.2 | -6.2
COC(=O)c1c(NC(=O)/C=C/C(=O)O)sc(C)c1-c1ccc(C(C)C)cc1 | -1.1 | -0.9 | 356.3 | 96.2 | 56.8* | 6.5 | -2.4 | -10.5

Source: PubChem
